In article PMC4931877 (The Journal of Pharmacology and Experimental Therapeutics, 2016):
Like-named read-outs stand apart in the source and are kept apart here.

Experiments:
CSF Aβ42 = experiment: Indirect-response simulation of CSF Aβ42 lowering from MAD exposure-response; design: species or system human; details: MAD exposure-response model, Fig. 3F
[1] = tested on: plasma Aβ40, Aβ42, and total Aβ; experiment: SAD study pharmacodynamic effects on plasma Aβ; type: in vivo, human
Method in brief: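 Single oral doses of 10–1200 mg were given as solution or capsule. Blood tubes were inverted and iced, then centrifuged within 30 min at room temperature for 15 min at about 1000g. Plasma was stored at −80°C. Aβ40 and Aβ42 were measured by Luminex duplex immunoassay and total Aβ by MSD, in duplicate.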

[2] = MAD study safety and tolerability; type: in vivo, human
Method in brief: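 Multiple-dose healthy young and elderly subjects were assessed by vital signs, physical examination, 12-lead ECG and clinical laboratory tests. AEs were spontaneously reported or elicited, and their onset, duration, intensity, seriousness, relatedness and action taken were recorded. AEs were coded by MedDRA 12.1 system organ class and preferred term. Columbia suicidality ratings were also collected.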

[3] = tested on: brain and CSF Aβ42 and Aβ40; details: dogs; ref Toyn et al., 2016; cited from earlier work
CYP3A4 = CYP3A4 (Homo sapiens, UniProt P08684); experiment: Preclinical CYP3A4 time-dependent inhibition, induction and metabolism; type: in vitro ADME
UGT1A1 = target: T1, UGT1A1 (Homo sapiens, UniProt P22309); experiment: UGT1A1 inhibition; type: biochemical
T1 sequence (P22309 26-533): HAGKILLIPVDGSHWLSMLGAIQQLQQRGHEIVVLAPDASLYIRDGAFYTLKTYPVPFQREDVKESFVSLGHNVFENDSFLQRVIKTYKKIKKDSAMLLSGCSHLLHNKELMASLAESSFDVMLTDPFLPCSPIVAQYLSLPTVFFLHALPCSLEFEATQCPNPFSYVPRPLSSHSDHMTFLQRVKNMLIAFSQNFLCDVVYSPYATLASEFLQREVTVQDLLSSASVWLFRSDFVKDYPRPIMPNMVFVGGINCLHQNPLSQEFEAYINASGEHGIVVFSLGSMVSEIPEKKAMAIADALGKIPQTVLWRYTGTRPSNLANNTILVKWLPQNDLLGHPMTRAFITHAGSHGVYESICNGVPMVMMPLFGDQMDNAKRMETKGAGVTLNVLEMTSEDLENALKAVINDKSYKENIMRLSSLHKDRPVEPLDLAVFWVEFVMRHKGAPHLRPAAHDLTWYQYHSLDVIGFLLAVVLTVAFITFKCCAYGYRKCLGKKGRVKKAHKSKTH

[4] = tested on: brain and CSF Aβ42 and Aβ40; details: rats; ref Toyn et al., 2016; cited from earlier work
[5] = MAD study plasma pharmacokinetics; type: in vivo, human; details: for half-life / concentration at 24 h / Cmax: human, plasma, oral; for concentration at 24 h: C24 GM (CV%); for Cmax: Cmax GM (CV%)
Method in brief: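 EDTA plasma was sampled at 0–24 h postdose on days 1 and 14, intensively on day 28, and at trough on days 5–25. Drug was measured by validated LC-MS/MS. Parameters are noncompartmental, with trapezoidal and log-trapezoidal AUC. Half-life is ln2/k from a least-squares terminal slope on days 14 and 28.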

[6] = 50 mg, MAD panel 1, 50 mg once daily, day 1
[7] = 50 mg, MAD panel 1, 50 mg once daily, day 14
[8] = 50 mg, MAD panel 1, 50 mg once daily, day 28

Chain of CYP3A4 (P08684 whole entry): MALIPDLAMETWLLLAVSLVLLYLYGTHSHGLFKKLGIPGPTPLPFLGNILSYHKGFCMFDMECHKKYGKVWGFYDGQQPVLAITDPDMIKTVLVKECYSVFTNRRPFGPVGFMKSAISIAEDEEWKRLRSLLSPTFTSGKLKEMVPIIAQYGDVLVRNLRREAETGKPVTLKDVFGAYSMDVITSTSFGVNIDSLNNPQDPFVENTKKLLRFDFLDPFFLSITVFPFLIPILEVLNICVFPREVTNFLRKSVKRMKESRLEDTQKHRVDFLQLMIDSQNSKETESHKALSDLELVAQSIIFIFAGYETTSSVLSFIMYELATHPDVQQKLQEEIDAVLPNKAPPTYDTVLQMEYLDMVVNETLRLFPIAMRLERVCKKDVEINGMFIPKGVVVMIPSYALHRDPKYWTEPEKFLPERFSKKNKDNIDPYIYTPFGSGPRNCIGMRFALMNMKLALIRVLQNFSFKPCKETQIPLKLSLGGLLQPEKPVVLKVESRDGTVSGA

For `CNc1nc(Nc2ccc(-n3cnc(C)n3)c(OC)c2)nc2c1CC[C@H]2c1ccc(F)cc1` [BMS-932481, (S)-7-(4-fluorophenyl)-N2-(3-methoxy-4-(3-methyl-1H-1,2,4-triazol-1-yl)phenyl)-N4-methyl-6,7-dihydro-5H-cyclopenta[d]pyrimidine-2,4-diamine], the “decrease of CSF Aβ42 levels within exposures free of liver toxicity findings” value (CSF Aβ42) was at most 25%, the “change in plasma total Aβ” value ([1]; single dose cohorts) was “No changes” and the “effect on plasma Aβ42 and Aβ40” value ([1]; single-dose) was “dose-dependently decreased”. The “ECG- or vital sign–related AEs” value ([2]; MAD) was “no ECG- or vital sign–related AEs”, the “subjects with increases in total bilirubin” value ([2]; MAD 50 mg, three of six) was 50% and the “subjects with low leukocyte counts” value ([2]; MAD 50 mg, three of six) was 50%. For the same molecule, the “subjects with increases in total bilirubin” value ([2]; MAD 100 mg, three of six) was 50%, the “subjects with increases in bilirubin” value ([2]; MAD 200 mg, five of six) was 83% and the “subjects with low estimated creatinine clearance” value ([2]; MAD 200 mg, three of six) was 50%. For the same molecule, the “subjects with low leukocyte counts” value ([2]; MAD 200 mg, three of six) was 50%, the AEs ([2]; MAD, 50 mg) was 5 (83.3) n (%) and the Deaths ([2]; MAD, 50 mg) was 0 n (%). For the same molecule, the “Discontinuation due to AEs” value ([2]; MAD, 50 mg) was 0 n (%), the “Elevated ALT (marked laboratory abnormality)” value ([2]; MAD, 50 mg) was 0 n (%) and the “Elevated bilirubin (marked laboratory abnormality)” value ([2]; MAD, 50 mg) was 3 (50.0) n (%). The “Elevates AST (marked laboratory abnormality)” value ([2]; MAD, 50 mg) was 0 n (%), the “Low hematocrit (marked laboratory abnormality)” value ([2]; MAD, 50 mg) was 1 (16.7) n (%) and the “Low hemoglobin (marked laboratory abnormality)” value ([2]; MAD, 50 mg) was 2 (33.3) n (%). The “Low leukocytes (marked laboratory abnormality)” value ([2]; MAD, 50 mg) was 3 (50.0) n (%), the “Low lymphocytes (marked laboratory abnormality)” value ([2]; MAD, 50 mg) was 1 (16.7) n (%) and the “Low neutrophils (marked laboratory abnormality)” value ([2]; MAD, 50 mg) was 0 n (%). The SAEs ([2]; MAD, 50 mg) was 0 n (%), the “Treatment-related AEs” value ([2]; MAD, 50 mg) was 3 (50.0) n (%) and the AEs ([2]; MAD, 100 mg) was 4 (66.7) n (%). The Deaths ([2]; MAD, 100 mg) was 0 n (%), the “Discontinuation due to AEs” value ([2]; MAD, 100 mg) was 0 n (%) and the “Elevated ALT (marked laboratory abnormality)” value ([2]; MAD, 100 mg) was 0 n (%). The “Elevated bilirubin (marked laboratory abnormality)” value ([2]; MAD, 100 mg) was 3 (50.0) n (%), the “Elevates AST (marked laboratory abnormality)” value ([2]; MAD, 100 mg) was 0 n (%) and the “Low hematocrit (marked laboratory abnormality)” value ([2]; MAD, 100 mg) was 1 (16.7) n (%). The “Low hemoglobin (marked laboratory abnormality)” value ([2]; MAD, 100 mg) was 1 (16.7) n (%), the “Low leukocytes (marked laboratory abnormality)” value ([2]; MAD, 100 mg) was 1 (16.7) n (%) and the “Low lymphocytes (marked laboratory abnormality)” value ([2]; MAD, 100 mg) was 0 n (%). For the same molecule, the “Low neutrophils (marked laboratory abnormality)” value ([2]; MAD, 100 mg) was 1 (16.7) n (%), the SAEs ([2]; MAD, 100 mg) was 0 n (%) and the “Treatment-related AEs” value ([2]; MAD, 100 mg) was 1 (16.7) n (%). For the same molecule, the AEs ([2]; MAD, 200 mg) was 6 (100.0) n (%), the Deaths ([2]; MAD, 200 mg) was 0 n (%) and the “Discontinuation due to AEs” value ([2]; MAD, 200 mg) was 2 (33.3) n (%). The “Elevated ALT (marked laboratory abnormality)” value ([2]; MAD, 200 mg) was 4 (66.7) n (%), the “Elevated bilirubin (marked laboratory abnormality)” value ([2]; MAD, 200 mg) was 5 (83.3) n (%) and the “Elevates AST (marked laboratory abnormality)” value ([2]; MAD, 200 mg) was 2 (33.3) n (%). For the same molecule, the “Low hematocrit (marked laboratory abnormality)” value ([2]; MAD, 200 mg) was 0 n (%), the “Low hemoglobin (marked laboratory abnormality)” value ([2]; MAD, 200 mg) was 1 (16.7) n (%) and the “Low leukocytes (marked laboratory abnormality)” value ([2]; MAD, 200 mg) was 3 (50.0) n (%). The “Low lymphocytes (marked laboratory abnormality)” value ([2]; MAD, 200 mg) was 0 n (%), the “Low neutrophils (marked laboratory abnormality)” value ([2]; MAD, 200 mg) was 2 (33.3) n (%) and the SAEs ([2]; MAD, 200 mg) was 2 (33.3) n (%). For the same molecule, the “Treatment-related AEs” value ([2]; MAD, 200 mg) was 4 (66.7) n (%), the “subjects with AEs” value ([2]; MAD, 15 subjects) was 83.3% and the AEs ([2]; MAD, all BMS-932481 doses) was 15 (83.3) n (%). The Deaths ([2]; MAD, all BMS-932481 doses) was 0 n (%), the “Discontinuation due to AEs” value ([2]; MAD, all BMS-932481 doses) was 2 (11.1) n (%) and the “Elevated ALT (marked laboratory abnormality)” value ([2]; MAD, all BMS-932481 doses) was 4 (22.2) n (%). For the same molecule, the “Elevated bilirubin (marked laboratory abnormality)” value ([2]; MAD, all BMS-932481 doses) was 11 (61.1) n (%), the “Elevates AST (marked laboratory abnormality)” value ([2]; MAD, all BMS-932481 doses) was 2 (11.1) n (%) and the “Low hematocrit (marked laboratory abnormality)” value ([2]; MAD, all BMS-932481 doses) was 2 (11.1) n (%). For the same molecule, the “Low hemoglobin (marked laboratory abnormality)” value ([2]; MAD, all BMS-932481 doses) was 4 (22.2) n (%), the “Low leukocytes (marked laboratory abnormality)” value ([2]; MAD, all BMS-932481 doses) was 7 (38.9) n (%) and the “Low lymphocytes (marked laboratory abnormality)” value ([2]; MAD, all BMS-932481 doses) was 1 (5.6) n (%). The “Low neutrophils (marked laboratory abnormality)” value ([2]; MAD, all BMS-932481 doses) was 3 (16.7) n (%), the SAEs ([2]; MAD, all BMS-932481 doses) was 2 (11.1) n (%) and the “Treatment-related AEs” value ([2]; MAD, all BMS-932481 doses) was 8 (44.4) n (%). The “subjects with treatment-related AEs” value ([2]; MAD, eight subjects) was 44.4%, the “CSF Aβ42 lowering at exposures at which increases in liver enzymes were observed” value ([2]; after multiple dosing) was “greater than 70%” and the “Aβ42 and Aβ40 lowering in both the brain and CSF” value [3] was “dose-dependent”. The metabolizing enzyme (CYP3A4) was “primarily metabolized by CYP3A4”, the KI (inactivation) (CYP3A4; human) was 82.5 µM and the “induction of CYP3A4 enzyme activity” value (CYP3A4; preclinical) was “weak inducer”. For the same molecule, the IC50 (UGT1A1) was 1.34 µM, the “Aβ42 and Aβ40 lowering in both the brain and CSF” value [4] was “dose-dependent” and the steady state achieved ([5]; MAD 50- and 100-mg dose groups) was at most 14 days. The “dose proportionality of plasma exposure” value ([5]; MAD day 14) was “greater than dose proportionality”, the “slope for AUCτ versus dose” value ([5]; MAD day 14, 95% CI, 1.03–1.88, r^2 = 0.81) was 1.46 and the “slope for Cmax versus dose” value ([5]; MAD day 14, 95% CI, 1.06–1.67, r^2 = 0.9) was 1.36. The “dose proportionality of plasma exposure” value ([5]; first dose (day 1) of multiple-dose administrations, 50 to 200 mg) was “dose proportional”, the half-life ([5]; 50 mg) was 24 h and the concentration at 24 h [5, 6] was 47 ng/mL. It also gave a concentration at 24 h [5, 7] of 204 ng/mL, a concentration at 24 h [5, 8] of 165 ng/mL and a Cmax [5, 6] of 134 ng/mL. The Cmax [5, 7] was 323 ng/mL, the Cmax [5, 8] was 293 ng/mL and the half-life ([5]; 100 mg) was 29 h. For the same molecule, the concentration at 24 h ([5]; 100 mg, MAD panel 2, 100 mg once daily, day 1) was 87 ng/mL, the half-life ([5]; 200 mg) was 37 h and the concentration at 24 h ([5]; 200 mg, MAD panel 3, 200 mg once daily, day 1) was 220 ng/mL. For the same molecule, the “accumulation after multiple dosing” value ([5]; multiple dosing) was “approximately 3 fold”.
